Rad51 HR inh: Rad51 (human) homologous recombination inhibition. Q06609. hRad51 DNA strand exchange, fluorescence dequenching. inhibition, % at 10 µM. hit rate 0.085% among 200,000. AID 1385;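 active means inhibition above 40% at the single screening dose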
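Assay system: Human Rad51 nucleoprotein filaments preassembled on unlabelled ssDNA | Reagent: Donor/quencher-labelled 47-bp dsDNA substrate | Doses: One concentration, 10 µM final | Times: 37 °C 15-min filament assembly, 30-min compound preincubation, 15-min exchange | Technique: Fluorescein emission 520 nm, excitation 485 nm | Benchmarks: Plate control and blank wells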
Ins promoter up: MIN6 insulin promoter up-regulation; MIN6 insulin promoter-GFP reporter, high-content imaging; stronger effect = higher value; z-score at 5 µM; hit rate 0.3% among 190,000;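 active means z-score above 3 at 5 µM with at least 500 cells counted in the well; inconclusive means wells under 500 cells, flagged as cytotoxic or low count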
WT yeast gro inh: growth inhibition of WT yeast, mitochondrial fusion screen | mitochondrial fusion phenotypic screen, WT strain | inhibition, % at 10 µM | hit rate 2.1% among 190,000 | AID 1362; in the data active means inhibition above about 58%; tested in S. cerevisiae
KCC2 mod: modulators of human KCC2 chloride dependent transport; KCC2 cells, thallium flux FluoZin-2 fluorescence; B-score of Tl+ flux slope (higher = more flux/activation; lower = inhibition) at 10 µM; AID 1456; Q9H2X9; hit rate 2.2% among 190,000;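 active means thallium flux slope and its plate-corrected score both differing from the plate sample mean at a set confidence after two filtering rounds, in either direction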;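 further: slope of fluorescence scaled to starting intensity during 10 to 20 s after thallium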
Target sequence (Q9H2X9 whole entry, looked up): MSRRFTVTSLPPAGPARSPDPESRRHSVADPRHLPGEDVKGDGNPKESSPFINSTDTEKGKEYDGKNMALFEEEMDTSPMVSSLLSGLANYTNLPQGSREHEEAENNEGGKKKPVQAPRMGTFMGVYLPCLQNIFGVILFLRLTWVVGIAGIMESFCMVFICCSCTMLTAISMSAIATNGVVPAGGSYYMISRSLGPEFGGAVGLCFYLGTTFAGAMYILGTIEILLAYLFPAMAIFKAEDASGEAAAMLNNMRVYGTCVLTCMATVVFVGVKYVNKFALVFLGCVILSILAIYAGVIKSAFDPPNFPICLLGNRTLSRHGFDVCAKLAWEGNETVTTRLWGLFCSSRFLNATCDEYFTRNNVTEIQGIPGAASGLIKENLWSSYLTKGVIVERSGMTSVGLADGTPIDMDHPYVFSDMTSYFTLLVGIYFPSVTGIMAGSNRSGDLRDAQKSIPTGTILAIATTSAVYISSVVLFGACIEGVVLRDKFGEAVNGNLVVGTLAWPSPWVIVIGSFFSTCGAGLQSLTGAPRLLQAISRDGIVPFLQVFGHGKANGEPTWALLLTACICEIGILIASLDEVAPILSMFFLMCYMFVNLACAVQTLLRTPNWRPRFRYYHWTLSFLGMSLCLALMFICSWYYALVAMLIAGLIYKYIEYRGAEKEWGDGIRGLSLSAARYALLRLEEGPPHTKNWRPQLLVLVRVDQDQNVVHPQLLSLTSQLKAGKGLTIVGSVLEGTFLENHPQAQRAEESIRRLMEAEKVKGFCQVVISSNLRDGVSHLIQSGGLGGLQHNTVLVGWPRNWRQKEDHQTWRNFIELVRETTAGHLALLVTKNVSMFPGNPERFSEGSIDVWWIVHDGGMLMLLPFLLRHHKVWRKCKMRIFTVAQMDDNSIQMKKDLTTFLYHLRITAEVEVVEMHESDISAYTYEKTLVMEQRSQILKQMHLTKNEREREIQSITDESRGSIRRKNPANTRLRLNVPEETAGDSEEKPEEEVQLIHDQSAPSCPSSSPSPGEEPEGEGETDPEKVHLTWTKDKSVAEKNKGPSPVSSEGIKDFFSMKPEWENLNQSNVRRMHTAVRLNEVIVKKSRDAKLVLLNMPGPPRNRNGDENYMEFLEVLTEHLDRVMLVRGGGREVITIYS
SKKanGAS inh: inhibitors of SKKanGAS S. pyogenes growth in kanamycin (SK-promoter or general growth effect) | AID 1662 | BacTiter-Glo, 6 h | hit rate 1.3% among 300,000 | inhibition, % at 7.5 µM;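 active means mean replicate score, as percent of positive control median, at least 50; inconclusive means mean below 50 but one replicate at or above 50; inactive means mean and every replicate below 50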;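 further: strain carries kanamycin resistance gene driven by streptokinase promoter and grows in 40 µg/ml kanamycin; loss of luminescence reflects streptokinase promoter inhibition or plain growth inhibition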
Autophagy mod: autophagy modulation, high-content screen | MEF GFP-LC3 puncta imaging; test concentration mostly 10 µM | calls only at 10 µM (by protocol) | hit rate 0.98% among 190,000 | AID 463193;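 active means percentage of spot-positive cells more than 3 SD above its plate mean, without a fluorescence outlier flag or 80% toxicity; inconclusive means no clear call, values can overlap the other calls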
Hits are given with their value; 0 = inactive; ? = inconclusive; - = no result shown; + = active, no number. In the library only some 4.2% were active in any assay of this set; here they are far more common.

SMILES	Rad51 HR inh	Ins promoter up	WT yeast gro inh	KCC2 mod	SKKanGAS inh	Autophagy mod
O=C(CN1CCOCC1)Nc1cc(C(F)(F)F)ccc1Cl	0	0	-	0	0	0
Cc1ccc2sc(N(CCCN(C)C)C(=O)c3ccc(Br)s3)nc2c1C	0	0	87.2	0	0	0
COc1ccc(CC(=O)NNC2=Nc3cccc4cccc2c34)cc1	0	0	-	0	0	-
Cc1[nH]n(C(N)=S)c(=O)c1N=Nc1cccc(C(F)(F)F)c1	-	-	-	-	0	-
COc1cc(OC)nc(Oc2ccccc2C(=O)Oc2ccc(F)cc2Cl)n1	0	-	69.3	0	0	0
O=c1c2ccccc2cnn1Cc1n[nH]c(=S)n1-c1ccccc1Cl	0	0	0	0	0	0
O=C(NCC(c1cccnc1)N1CCOCC1)c1ccco1 (stereo not drawn)	0	0	71	0	0	0
N#CC1=C(N)NC(SCC(=O)c2ccccc2)=C(C#N)C12CCCC2	-	0	0	0	0	0
Cc1sc2nc(-c3ccccn3)[nH]c(=O)c2c1-c1ccccc1	0	0	0	0	79.7	0
O=C(Nc1nccs1)C1CC(=O)N(CCc2ccc(F)cc2)C1 (stereo not drawn)	-	-	-	-	0	-
Cc1cc(C)c(S(=O)(=O)N2CCC(C(=O)NCc3ccc(Cl)cc3Cl)CC2)c(C)c1	0	0	75	0	0	0
CCOC(=O)/C(C#N)=N/Nc1c(C)n(C)n(-c2ccccc2)c1=O	0	0	0	0	0	0
Cc1ccc(-c2nnc3sc(C4COc5ccccc5O4)nn23)cc1 (stereo not drawn)	0	0	75	0	-	0
S=C(Nc1cccc(Cl)c1)Nc1ccccc1Oc1ccccc1	0	-	0	5.4	0	0
CS(=O)(=O)N(CC(=O)N1CCCCCC1)c1cccc(F)c1	-	-	-	-	0	-
CN(C)/C=C(/C#N)C(=O)c1cccc(Oc2ccc(C(C)(C)C)cc2)c1	0	0	65	0	0	0
O=C(Nc1cccc(F)c1)c1c(O)c2ccccc2[nH]c1=O	-	-	-	-	0	-
CC(C)CNC(=O)CSc1nnc(-c2cccc(S(=O)(=O)N3CCCCC3)c2)o1	0	4.8	0	0	0	0
O=C1NN=C(c2ccc(Cl)cc2)CC1c1c[nH]c2ccccc12 (stereo not drawn)	0	0	66	0	0	0
O=C1OC(c2ccc(F)cc2)=C/C1=C\c1ccc([N+](=O)[O-])o1	0	0	85	0	68	0
CCCOC(=O)c1ccc(Oc2c(-c3ccc(O)cc3O)n[nH]c2C)cc1	0	0	0	-	55	0
O=C(CSc1nc2ccccc2c(=O)n1CCCN1CCOCC1)N1CCN(c2ccccc2)CC1	0	0	0	0	0	+
O=C(NCCC(NS(=O)(=O)OCC(Cl)(Cl)Cl)c1ccccc1)C(F)(F)F (stereo not drawn)	-	-	-	-	0	-
CCC(CC)C1=NN2C(=N)/C(=C\c3cc(C)n(-c4cccc(C)c4)c3C)C(=O)N=C2S1	0	0	0	0	86	+
CC1=NN2C(=N)/C(=C\c3cc(C)n(-c4ccccc4)c3C)C(=O)N=C2S1	0	0	0	0	0	0
SMILES	Rad51 HR inh	Ins promoter up	WT yeast gro inh	KCC2 mod	SKKanGAS inh	Autophagy mod
COc1cccc(NC(=O)c2ccc(N3C(=O)C4CCC(C)CC4C3=O)cc2)c1 (stereo not drawn)	-	-	-	-	0	-
CC(C)(C)OC(=O)COc1ccc(/C=N/NC(=O)CN2CCCCC2)cc1	-	-	-	-	0	-
CCN(CC)CCNC(=S)Nc1ccc2nc(N3CCN(C)CC3)cc(C)c2c1	-	-	-	-	0	-
COc1ccc2nc(NC3=NC(C(=O)Nc4ccc(C)cc4)CC(=O)N3)nc(C)c2c1 (stereo not drawn)	0	0	0	0	0	0
CCOc1ccc2ccccc2c1C(=O)N[C@@H]1C(=O)N2[C@@H]1SC(C)(C)[C@@H]2C(=O)O	0	0	0	0	0	-
CC[C@@H]1C=C(C)C[C@H](C)C[C@H](OC)[C@H]2O[C@@](O)(C(=O)C(=O)N3CCCC[C@H]3C(=O)O[C@H](/C(C)=C/[C@@H]3CC[C@@H](O)[C@H](OC)C3)[C@H](C)[C@@H](O)CC1=O)[C@H](C)C[C@@H]2OC	0	0	0	0	-	0
COc1ccc(N(CC(=O)N/N=C/c2ccc(OC)cc2OC)S(=O)(=O)c2ccccc2)cc1	-	-	-	-	0	-
O=C(CSc1ncnc2c1nnn2Cc1ccccc1)NC1CCCCC1	-	-	-	-	0	-
Cc1ccc(N(Cc2cc3ccc(C)cc3[nH]c2=O)C(=O)c2ccco2)c(C)c1	0	0	-	0	0	-
Cc1ccc(NC(=O)C2CCN(C(=O)c3ccco3)CC2)cc1C	-	-	-	-	0	-
O=C(Nc1cccc(Cl)c1N1CCCCC1)c1ccc2c(c1)OCCO2	0	-	-	-	62.0	0
CC(CN1C(C)CCCC1C)OC(=O)c1ccccc1Cl (stereo not drawn)	0	0	0	0	0	0
CCN1/C(=C/C=C/c2oc3ccc(-c4ccccc4)cc3[n+]2CC)Oc2ccc(-c3ccccc3)cc21	0	?	0	0	93	-
O=C(Cn1ncc(Cl)c(Cl)c1=O)N1CCN(S(=O)(=O)c2ccc3ccccc3c2)CC1	0	0	0	0	-	+
Cc1cc(C)n(CCc2nc(-c3ccc(C(C)(C)C)cc3)cs2)n1	0	0	75	0	0	0
Cc1cc2nc(CCN(C(=S)NCC3CCCO3)C3CCCC3)[nH]c2cc1C (stereo not drawn)	0	0	0	0	0	0
O=C(CSC(=S)N1CCCCC1)Nc1nc(-c2ccccc2)c(-c2ccccc2)o1	0	0	0	0	50	0
N=c1c2c(ncn1Cc1ccco1)Oc1c(ccc3ccccc13)C2c1ccccc1 (stereo not drawn)	0	0	69	0	0	0
CCCCCOc1ccc(C2C(C(=O)c3ccc(C)o3)=C(O)C(=O)N2c2cc(C)on2)cc1 (stereo not drawn)	-	-	-	-	81	-
O=C(c1cccc(C(F)(F)F)c1)C1CCCN(C(=O)CCn2cnnn2)C1 (stereo not drawn)	-	0	-	0	0	-
CS/C(=N\S(=O)(=O)c1ccc(N)cc1)NS(=O)(=O)c1cccs1	0	0	0	-	0	0
Cc1cc(C)c2nc(-c3ccncc3)cc(C(=O)N3CCN(Cc4ccccc4Cl)CC3)c2c1	-	-	-	-	74	-
CNC(=S)Nc1cc(Cl)ccc1Oc1ccccc1	0	0	0	0	0	0
Cc1ccccc1C(=O)Nc1scc(-c2ccc(Br)cc2)c1C(=O)O	-	-	-	-	86	-
C[C@@H]1CN(Cc2nc(-c3cccs3)no2)C[C@H](C)O1	0	0	0	0	0	+
SMILES	Rad51 HR inh	Ins promoter up	WT yeast gro inh	KCC2 mod	SKKanGAS inh	Autophagy mod
CCOC(=O)N1CCN(C(=O)CSCC(=O)Nc2nc(-c3ccc(-c4ccccc4)cc3)cs2)CC1	0	0	0	0	0	-
Cc1cc(C)c(S(=O)(=O)N2CCOC2CNC(=O)C(=O)NCCN2CCOCC2)c(C)c1 (stereo not drawn)	-	-	-	-	0	-
CSc1ccc(/C=c2\s/c(=C\C(=O)C(C)(C)C)n(CC(=O)NCCC3=CCCCC3)c2=O)cc1	0	0	0	0	0	+
Clc1ccc(Oc2cccc(/C=N/n3cnnc3)c2)cc1	0	0	67.8	0	0	0
Cn1nc(C(F)(F)F)c2cc(C(=O)Nc3ccc(Cl)cc3)sc21	0	0	74	0	0	0
Cc1cc(NC(=O)CSc2nc3c(sc4ccccc43)c(=O)n2CCCN2CCOCC2)n[nH]1	0	0	0	0	0	+
CC(c1nnc(SCC(=O)Nc2cccnc2Cl)n1Cc1ccccc1)N(C)C (stereo not drawn)	0	-	0	0	0	0
Cc1ccc(C)c(N2CCN(C(=S)Nc3ccc4nc(N5CCN(C)CC5)cc(C)c4c3)CC2)c1	0	0	71.8	0	0	0
CCCCNC(=S)N/N=C1\C(=O)c2cccc3cccc1c23	0	0	0	5	0	0

Source: PubChem BioAssay (several laboratories)
